Test results reported in ChEMBL document CHEMBL1138345, “Scouting human A3 adenosine receptor antagonist binding mode using a molecular simplification approach: from triazoloquinoxaline to a pyrimidine skeleton as a key study” (J Med Chem, 2007).

Legend:
Adenosine receptor A3 [1] = target: T1, Adenosine receptor A3 (Homo sapiens, UniProt P0DMS8); test: Displacement of [125I]ABMECA from human adenosine A3 receptor expressed in CHO cell membranes
T1 sequence (P0DMS8 whole entry): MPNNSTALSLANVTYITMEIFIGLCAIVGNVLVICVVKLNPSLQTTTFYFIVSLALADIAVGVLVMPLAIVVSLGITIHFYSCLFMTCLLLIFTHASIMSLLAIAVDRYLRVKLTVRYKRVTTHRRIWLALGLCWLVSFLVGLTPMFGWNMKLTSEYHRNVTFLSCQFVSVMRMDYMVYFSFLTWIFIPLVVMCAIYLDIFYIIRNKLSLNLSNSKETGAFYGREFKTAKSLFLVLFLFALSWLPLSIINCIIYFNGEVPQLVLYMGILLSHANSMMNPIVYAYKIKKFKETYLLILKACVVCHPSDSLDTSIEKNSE
How it was run: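 hA3 CHO membranes, 50 µg protein, with 0.5 nM [¹²⁵I]AB-MECA in 50 mM Tris HCl, 10 mM MgCl₂, 1 mM EDTA, pH 7.4. At least 6–8 ligand concentrations, 120 min at 4 °C. Nonspecific binding with 1 µM AB-MECA. Filtration, counting. Ki via Cheng–Prusoff from IC50; means ± SEM of four assays, each in duplicate.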

[2] = target: T2, Adenosine receptor A2b (Homo sapiens) (UniProt P29275); test: Antagonist activity at human adenosine A2B receptor expressed in CHO cells assessed as inhibition of NECA-stimulated cAMP levels at 1 uM; assay type: functional, cell-based
T2 sequence (whole entry): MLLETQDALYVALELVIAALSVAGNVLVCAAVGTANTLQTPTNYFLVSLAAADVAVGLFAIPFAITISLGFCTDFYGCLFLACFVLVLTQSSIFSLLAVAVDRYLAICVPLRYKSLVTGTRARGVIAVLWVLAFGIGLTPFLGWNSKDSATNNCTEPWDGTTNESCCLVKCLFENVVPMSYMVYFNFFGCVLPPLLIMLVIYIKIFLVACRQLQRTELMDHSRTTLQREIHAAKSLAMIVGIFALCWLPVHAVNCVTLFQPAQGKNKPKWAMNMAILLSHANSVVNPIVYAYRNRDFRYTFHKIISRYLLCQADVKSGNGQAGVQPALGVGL
How it was run: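 Stably transfected hA2B CHO cells, 1 × 10⁶ cells/assay, preincubated 10 min at 37 °C, pH 7.4, with adenosine deaminase 2 IU/ml and Ro 20-1724 as phosphodiesterase inhibitor. Stimulated by 200 nM NECA; test compound at 1 µM. Stopped with cold 6% TCA; cAMP measured by [³H]cAMP competition protein binding with beef adrenal binding protein. Reported as % inhibition.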

[3] = target: Adenosine receptor A2a (Homo sapiens) (UniProt P29274); test: Displacement of [3H]ZM-241385 from human adenosine A2A receptor expressed in CHO cell membranes at 1 uM
Adenosine receptor A2a (Homo sapiens), sequence (P29274 whole entry): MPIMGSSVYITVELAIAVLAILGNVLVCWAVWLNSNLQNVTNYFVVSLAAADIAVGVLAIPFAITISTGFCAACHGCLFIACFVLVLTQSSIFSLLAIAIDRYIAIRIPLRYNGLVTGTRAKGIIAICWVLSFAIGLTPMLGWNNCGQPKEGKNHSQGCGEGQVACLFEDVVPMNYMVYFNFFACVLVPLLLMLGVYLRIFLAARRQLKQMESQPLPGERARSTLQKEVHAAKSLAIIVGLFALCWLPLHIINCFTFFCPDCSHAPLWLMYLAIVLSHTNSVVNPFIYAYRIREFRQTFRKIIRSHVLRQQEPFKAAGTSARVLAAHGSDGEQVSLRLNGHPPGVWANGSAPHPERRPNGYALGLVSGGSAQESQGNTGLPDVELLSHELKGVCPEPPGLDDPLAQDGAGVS
How it was run: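 Binding of 1 nM [³H]ZM-241385 to hA2A CHO membranes (50 µg protein) in 50 mM Tris HCl, 10 mM MgCl₂, pH 7.4, 60 min at 4 °C; nonspecific binding with 1 µM ZM-241385; filtration and counting; % inhibition at 1 µM test compound.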

[4] = target: T3, Adenosine receptor A1 (Homo sapiens) (UniProt P30542); test: Displacement of [3H]DPCPX from human adenosine A1 receptor expressed in CHO cell membranes at 1 uM
T3 sequence (whole entry): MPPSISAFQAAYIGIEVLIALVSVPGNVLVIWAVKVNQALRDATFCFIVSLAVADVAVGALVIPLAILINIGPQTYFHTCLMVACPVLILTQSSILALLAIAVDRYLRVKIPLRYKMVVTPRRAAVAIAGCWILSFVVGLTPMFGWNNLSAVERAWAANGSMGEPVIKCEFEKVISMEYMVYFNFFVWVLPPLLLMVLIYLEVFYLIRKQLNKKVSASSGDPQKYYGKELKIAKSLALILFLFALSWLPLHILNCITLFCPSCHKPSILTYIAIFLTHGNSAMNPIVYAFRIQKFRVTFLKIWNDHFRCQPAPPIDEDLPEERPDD
How it was run: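 hA1 CHO membranes (50 µg protein) with 1 nM [³H]DPCPX in 50 mM Tris HCl pH 7.4, 120 min at 25 °C; nonspecific binding with 10 µM CHA; glass-fiber filtration, scintillation counting; % inhibition at 1 µM test compound.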

[5] = target: T4, Adenosine receptor A3 (Homo sapiens) (UniProt P0DMS8); test: Displacement of [125I]ABMECA from human adenosine A3 receptor expressed in CHO cell membranes at 1 uM
T4 sequence (whole entry): T1 sequence (P0DMS8 whole entry)
How it was run: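 Competition at hA3 CHO membranes (50 µg protein) against 0.5 nM [¹²⁵I]AB-MECA, Tris HCl/MgCl₂/EDTA buffer pH 7.4, 120 min at 4 °C; nonspecific binding with 1 µM AB-MECA; test compound at 1 µM; % inhibition of binding.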

Adenosine receptor A3 [6] = target: T1, Adenosine receptor A3; test: Activity at human adenosine A3 receptor expressed in CHO cells assessed as antagonism of Cl-IB-MECA-inhibited cAMP production; assay type: functional, cell-based
How it was run: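 CHO cells stably expressing hA3, washed, trypsinized, 1 × 10⁶ cells/assay, preincubated 10 min at 37 °C in buffered salt–glucose medium (pH 7.4) with adenosine deaminase 2 IU/ml and Ro 20-1724. Forskolin 1 µM plus Cl-IB-MECA 100 nM. Stopped with cold 6% TCA, ether-extracted, cAMP by [³H]cAMP competition protein binding. IC50 from sigmoid nonlinear regression; means ± SEM of four experiments.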

| Compound | Ki (Adenosine receptor A3 [1]) | inhibition [2] | Activity [3] | Activity [4] | Activity [5] | IC50 (Adenosine receptor A3 [6]) |
| --- | --- | --- | --- | --- | --- | --- |
| Cc1ccc(NC(=O)c2[nH]c(=O)nc3ccccc23)cc1 | 26.7 nM | – | – | – | – | – |
| COc1ccc(NC(=O)c2cc(N)nc3ccccc23)cc1 | – | 3% | 3% | 2% | 1% | – |
| Nc1nc(C(=O)Nc2ccc(Br)cc2)c2ccccc2n1 | 550 nM | 2% | 1% | 1% | – | – |
| Nc1nc(C(=O)NC2CCCCC2)c2ccccc2n1 | – | 1% | 3% | 2% | 21% | – |
| COc1ccc(NC(=O)c2nc(N)nc3ccccc23)cc1 | 87.5 nM | 23% | 6% | 8% | – | – |
| Nc1cc(C(=O)Nc2ccccc2)c2ccccc2n1 | – | 5% | 2% | 1% | 6% | – |
| CC(=O)Nc1nc(C(=O)Nc2ccccc2)c2ccccc2n1 | 25.3 nM | 5% | 7% | 25% | – | 140 nM |
| COc1ccc(NC(=O)c2ccnc(N)n2)cc1 | – | 3% | 6% | 3% | 15% | – |
| COc1ccc(NC(=O)c2[nH]c(=O)nc3ccccc23)cc1 | 19.5 nM | – | – | – | – | 125 nM |
| COc1ccc(NC(=O)c2ccnc(N(C(=O)c3ccccc3)C(=O)c3ccccc3)n2)cc1 | – | 3% | 1% | 5% | 14% | – |

Now from value to compound:

| Ki (Adenosine receptor A3 [1]) | inhibition [2] | Activity [3] | Activity [4] | Activity [5] | IC50 (Adenosine receptor A3 [6]) | Compound |
| --- | --- | --- | --- | --- | --- | --- |
| – | 2% | 6% | 6% | 22% | – | COc1ccc(NC(=O)c2ccnc(NC(=O)c3ccccc3)n2)cc1 |
| 50 nM | – | – | – | – | 238 nM | O=C(Nc1ccccc1)c1[nH]c(=O)nc2ccccc12 |
| – | 2% | 1% | 3% | – | – | O=C(Nc1ccc(Br)cc1)c1nc(=O)[nH]c2ccccc12 |
| 98.3 nM | 4% | 5% | 3% | – | – | Cc1ccc(NC(=O)c2nc(N)nc3ccccc23)cc1 |
| – | 9% | 1% | 4% | – | – | COc1ccc(NC(=O)c2nc(=O)[nH]c3ccccc23)cc1 |
| – | 4% | 1% | 22% | – | – | O=C(Nc1ccccc1)c1nc(=O)[nH]c2ccccc12 |
| 27.2 nM | – | – | – | – | – | O=C(Nc1ccc(Br)cc1)c1[nH]c(=O)nc2ccccc12 |
| – | 3% | 1% | 4% | 26% | – | COc1ccc(NC(=O)c2cc(=O)[nH]c3ccccc23)cc1 |
| – | 2% | 1% | 1% | 38% | – | O=C(Nc1ccccc1)c1cc(=O)[nH]c2ccccc12 |
| 350 nM | 5% | 17% | 40% | – | – | Nc1nc(C(=O)Nc2ccccc2)c2ccccc2n1 |
| 182 nM | 3% | 10% | 7% | – | – | O=C(Nc1nc(C(=O)Nc2ccccc2)c2ccccc2n1)c1ccccc1 |
| – | 2% | 2% | 21% | – | – | Cc1ccc(NC(=O)c2nc(=O)[nH]c3ccccc23)cc1 |
